Measurements collected from several papers.
Lines come from different studies, so protocols differ.
Target: Ephrin type-A receptor 5 (EPHA5, Homo sapiens, UniProt P54756)

Cc1ccc(NC(=O)c2ccc(C)c(C(F)(F)F)c2)cc1C#Cc1nn(C2CCC(O)CC2)c2ncnc(N)c12 (stereo not shown)
remaining signal (cell-free assay; 10 µM): -1%

C=CC(=O)Nc1cc(Nc2nccc(Nc3cc(Cl)c(F)cc3C(C)(C)O)n2)c(OC)cc1N1CC[C@@H](N(C)C)C1
inhibition (enzyme activity, inhibitor; 1 µM): 17%

Cc1ccc(C(=O)NCc2ccsc2)cc1C#Cc1cn(C(C)C)c2ncnc(N)c12
activity vs control (enzyme activity, inhibitor; 1 µM): 1%

CC(C)(C)c1nc2c(s1)c1nc(N)ncc1c1ccc(NS(=O)(=O)c3c(F)cccc3F)c(F)c12
remaining activity (enzyme activity, inhibitor, radiometric; 1 µM): 109%

CN1CC(Oc2cnc(C#N)cc2-c2ccn3nc(NC(=O)C4CC4)cc3c2)C1
inhibition (enzyme activity, inhibitor; 1 µM): 10%

O=C1NC(=O)c2cc(Nc3ccc(F)cc3)c(Nc3ccc(F)cc3)cc21
remaining signal (cell-free assay; 0.5 µM): 95.4%

CC(C)c1ccc(NC(=O)c2cccs2)c(-c2nc3ccccc3[nH]c2=O)c1
activity vs control (enzyme activity, inhibitor; 1 µM): 112%

Cc1cnc(NC2CCOCC2)nc1-n1cnc(C(=O)NC(CN)c2cc(F)cc(Cl)c2)c1 (stereo not shown)
remaining activity (enzyme activity, inhibitor, radiometric; 1 µM): 92%

O=C(Nc1ccc(Oc2ccc(F)cc2)cc1)N1CCc2ncccc2[C@H]1c1ccc(F)cc1
remaining binding (cell-free assay, competition with immobilised ligand; 1 µM): 100%

COc1cc2c(N3CCN(C(=O)Nc4ccc(OC(C)C)cc4)CC3)ncnc2cc1OCCCN1CCCCC1
remaining signal (cell-free assay; 0.5 µM): 104%

Nc1ncnc2occ(-c3ccc(NC(=O)Nc4cc(C(F)(F)F)ccc4F)cc3)c12
remaining signal (cell-free assay; 20 µM): 0.05%

O=C(Nc1cnn(-c2csc(C(=O)NC3COC3)c2)c1)Nc1c(F)cccc1Cl
remaining activity (enzyme activity, inhibitor; 5 µM): 95%

Cc1ccc(C(=O)Nc2ccc(CN3CCN(C)CC3)c(C(F)(F)F)c2)cc1C#Cc1cnc2cccnn12
remaining signal (cell-free assay; 23.5 nM): 31%

COc1cc(-c2cn(C3CCc4c(F)cccc4N(CC(F)(F)F)C3=O)nn2)ccc1-n1cnc(C)c1 (stereo not shown)
remaining binding (cell-free assay, competition with immobilised ligand; 1 µM): 100%

CCN(CC)CCNC(=O)c1c(C)[nH]c(/C=C2\C(=O)Nc3ccc(F)cc32)c1C
inhibition (enzyme activity, inhibitor; 0.3 µM): 7%

N#CC1(c2ccccn2)CCN(Cc2cc(C(=O)N3CCCC3)c(=O)n3ccccc23)CC1
remaining binding (cell-free assay, competition with immobilised ligand; 1 µM): 100%

CNC(=O)c1cc(Oc2ccc(NC(=O)Nc3ccc(Cl)c(C(F)(F)F)c3)cc2)ccn1
inhibition (enzyme activity, inhibitor; 10 µM): 92%

CS(=O)(=O)NCC[C@H](NC(=O)c1cncc2c1cnn2-c1ccc(F)cc1)c1ccnc(S(C)(=O)=O)c1
remaining binding (cell-free assay, competition with immobilised ligand; 1 µM): 100%

COc1cc2ncnc(Nc3ccc(Oc4ccccc4)c(C)c3C)c2cc1OC
inhibition (enzyme activity, inhibitor; 1 µM): 1%

CCOCCn1cc(C(=O)Nc2ccc(-n3nc(-c4cccnc4)cc3C(F)(F)F)cn2)ccc1=O
remaining binding (cell-free assay, competition with immobilised ligand; 1 µM): 100%

N#CCCc1ccc2c(c1)-c1[nH]c3ccc([N+](=O)[O-])cc3c1CC(=O)N2
remaining signal (cell-free assay; 0.5 µM): 88.5%

CC(=O)N1CCC(c2ccc(C(=O)NC3=NCCN3)cc2C(F)(F)F)CC1
remaining binding (cell-free assay, competition with immobilised ligand; 1 µM): 100%

Cc1ccc(Nc2nccc(N(C)c3ccc4c(C)n(C)nc4c3)n2)cc1S(N)(=O)=O
inhibition (enzyme activity, inhibitor; 0.3 µM): 6%

COc1cc(-c2cc(-c3ccc(N4CCNCC4)cc3)cnc2C)cc(OC)c1OC
inhibition (enzyme activity, inhibitor; 1 µM): 4%

Cc1noc([C@H]2C[C@@H](c3ccc(C(F)(F)F)cc3)CN(C(=O)N3CCS(=O)(=O)C3)C2)n1
remaining binding (cell-free assay, competition with immobilised ligand; 1 µM): 100%
